Assay results published in ChEMBL document CHEMBL4270554, “Discovery of the cancer cell selective dual acting anti-cancer agent (Z)-2-(1H-indol-3-yl)-3-(isoquinolin-5-yl)acrylonitrile (A131)” (Eur J Med Chem, 2018).
Calls of active or inactive are those of the source. The rule behind the calls is not given here.

Tests used:
HeLa [1] = experiment: Induction of mitotic arrest in human HeLa cells assessed as formation of misaligned chromosomes at 15 to 25 uM after 6 hrs by DAPI staining-based immunofluorescence analysis; format: functional, cell-based
HeLa [2] = experiment: Induction of mitotic arrest in human HeLa cells assessed as formation of disorganized spindles at 15 to 25 uM after 6 hrs by DAPI staining-based immunofluorescence analysis; format: functional, cell-based
HeLa [3] = experiment: Inhibition of mitotic progression in human HeLa cells assessed as upregulation of phosphorylated histone H3 (Ser10) level up to 100 uM after 6 hrs by immunoblot analysis; format: functional, cell-based
In short: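 HeLa cells treated 6 h with 0.625–10 μM test agent or chloroquine (1.25–100 μM), or DMSO. Lysis in 1% Triton buffer (pH 8.0) with protease and phosphatase inhibitors, 14% SDS-PAGE, immunoblot for LC3, pH3 (Ser10) and β-actin. Band intensity ratios (LC3-II/LC3-I; pH3) expressed relative to DMSO control.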

HeLa [4] = experiment: Induction of autophagy in human HeLa cells assessed as increase in LC3-2 to LC3-1 ratio at 1.25 uM after 6 hrs by immunoblot analysis relative to control; format: functional
In short: (§1)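 HeLa cells exposed 6 h to test agent (0.625–10 μM series) or chloroquine (1.25–100 μM series) vs DMSO; lysed in 1% Triton buffer (25 mM Tris pH 8.0, 150 mM NaCl, DTT, protease/phosphatase inhibitors), 14% SDS-PAGE, immunoblot with anti-LC3, anti-pH3(Ser10), β-actin loading. LC3-II/LC3-I band intensity ratio expressed relative to DMSO control.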

HeLa [5] = experiment: Induction of autophagy in human HeLa cells assessed as increase in LC3-2 to LC3-1 ratio at 2.5 uM after 6 hrs by immunoblot analysis relative to control; format: functional; in short: as §1
HeLa [6] = experiment: Induction of autophagy in human HeLa cells assessed as increase in LC3-2 to LC3-1 ratio at 10 uM after 6 hrs by immunoblot analysis relative to control; format: functional; in short: as §1
HeLa [7] = experiment: Induction of autophagy in human HeLa cells assessed as increase in LC3-2 to LC3-1 ratio at 50 uM after 6 hrs by immunoblot analysis relative to control; format: functional; in short: as §1
HeLa [8] = experiment: Induction of autophagy in human HeLa cells assessed as increase in LC3-2 to LC3-1 ratio at 100 uM after 6 hrs by immunoblot analysis relative to control; format: functional; in short: as §1
[9] = Solubility of the compound in 10% DMSO/90% water at pH 3.5 by HPLC analysis; format: physicochemical
In short: (§2)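 1 mg of HCl salt mixed with vehicle (0.5 mL total), target 1 mg/mL. Components added in order: organic solvent (DMSO, ethanol or NMP), then PEG400, then water, vortexing after each addition. Sonicated 15 min, left 3 h at room temperature, then centrifuged 5 min.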

[10] = Solubility of the compound in 10% DMSO/90% water at pH 5 by HPLC analysis; format: physicochemical; in short: as §2
[11] = Solubility of the compound in 10% DMSO/90% water at pH 7 by HPLC analysis; format: physicochemical; in short: as §2
[12] = Solubility of the compound in 60% PEG400/40% water at pH 3.5 by HPLC analysis; format: physicochemical; in short: as §2
[13] = Solubility of the compound in 60% PEG400/40% water at pH 5 by HPLC analysis; format: physicochemical; in short: as §2
[14] = Solubility of the compound in 60% PEG400/40% water at pH 7 by HPLC analysis; format: physicochemical; in short: as §2
[15] = Solubility of the compound in 10% EtOH/50% PEG400/40% water at pH 5 by HPLC analysis; format: physicochemical; in short: as §2
[16] = Solubility of the compound in 10% DMSO/50% PEG400/40% water at pH 5 by HPLC analysis; format: physicochemical; in short: as §2
[17] = Solubility of the compound in 10% NMP/50% PEG400/40% water at pH 5 by HPLC analysis; format: physicochemical; in short: as §2
[18] = Solubility of the compound in 10% EtOH/50% PEG400/40% water at pH 3.5 by HPLC analysis; format: physicochemical; in short: as §2
[19] = Solubility of the compound in 10% DMSO/50% PEG400/40% water at pH 3.5 by HPLC analysis; format: physicochemical; in short: as §2
[20] = Solubility of the compound in 10% NMP/50% PEG400/40% water at pH 3.5 by HPLC analysis; format: physicochemical; in short: as §2
[21] = Terminal half life in Wistar rat at 2 mg/kg, iv by LC-MS/MS analysis; format: ADME, organism-based; details: in vivo, read-out: beta t1/2 (converted)
In short: (§3)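 Male Wistar rats, n = 3 per route, dosed with HCl salt as 1 mg/mL solution in 10% DMSO/50% PEG400/40% water pH 5. Doses 2 mg/kg iv or 10 mg/kg po. Heparinised blood sampled via catheter (0–4 h iv, 0–24 h po), plasma analysed by LC-MS/MS. Parameters derived by non-compartmental analysis.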

[22] = AUC (0 to t) in Wistar rat at 2 mg/kg, iv by LC-MS/MS analysis; format: ADME, organism-based; details: in vivo
In short: (§4)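 Male Wistar rats (n = 3), intravenous dose of 2 mg/kg HCl salt as 1 mg/ml solution in 10% DMSO, 50% PEG400, 40% water pH 5. Catheter blood sampling over 0–4 h into heparin. Plasma separated, stored at -80 °C, measured by LC-MS/MS. Non-compartmental estimation, mean (SD).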

[23] = AUC (0 to infinity) in Wistar rat at 2 mg/kg, iv by LC-MS/MS analysis; format: ADME, organism-based; parameters: dose 2 mg/kg, time infinity, route intravenous; details: in vivo; in short: as §4
[24] = MRT in Wistar rat at 2 mg/kg, iv by LC-MS/MS analysis; format: ADME, organism-based; details: in vivo; in short: as §3
[25] = Half life in Wistar rat at 10 mg/kg, po by LC-MS/MS analysis; format: ADME, organism-based; details: in vivo
In short: (§5)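 Male Wistar rats dosed orally at 10 mg/kg with HCl salt as solution in 10% DMSO, 50% PEG400, 40% water pH 5. Catheter blood over 0-24 h into heparin, plasma by LC-MS/MS. Non-compartmental PK; n = 3, mean (SD).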

[26] = AUC (0 to t) in Wistar rat at 10 mg/kg, po by LC-MS/MS analysis; format: ADME, organism-based; details: in vivo
In short: (§6)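 Male Wistar rats (n = 3), single oral dose of 10 mg/kg HCl salt given as 1 mg/ml solution in 10% DMSO, 50% PEG400, 40% water pH 5. Blood drawn from catheter over 0–24 h into heparin tubes. Plasma spun off, stored at -80 °C, quantified by LC-MS/MS. Parameters by non-compartmental analysis, mean (SD).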

[27] = AUC (0 to infinity) in Wistar rat at 10 mg/kg, po by LC-MS/MS analysis; format: ADME, organism-based; parameters: dose 10 mg/kg, time infinity, route oral; details: in vivo; in short: as §6
[28] = Cmax in Wistar rat at 10 mg/kg, po by LC-MS/MS analysis; format: ADME, organism-based; parameters: dose 10 mg/kg, route oral; details: in vivo; in short: as §5
[29] = Tmax in Wistar rat at 10 mg/kg, po by LC-MS/MS analysis; format: ADME, organism-based; details: in vivo; in short: as §3
[30] = MRT in Wistar rat at 10 mg/kg, po by LC-MS/MS analysis; format: ADME, organism-based; details: in vivo; in short: as §3
[31] = Oral bioavailability in Wistar rat at 10 mg/kg by LC-MS/MS analysis; format: ADME, organism-based; details: in vivo; in short: as §3

In the case of `CCN(CC)CCCC(C)Nc1ccnc2cc(Cl)ccc12` (stereo unspecified) [CHLOROQUINE], the Activity (HeLa [1]) is reported as “inactive”, the Activity (HeLa [2]) is reported as “inactive” and the inhibition (HeLa [3]) is reported as “inactive”. For the same molecule, the “fold change (FC)” value (HeLa [4]) was 1.7, the “fold change (FC)” value (HeLa [5]) was 1.9 and the “fold change (FC)” value (HeLa [6]) was 3.1. The “fold change (FC)” value (HeLa [7]) was 4.2 and the “fold change (FC)” value (HeLa [8]) was 4.2.
Work on `Cl.N#C/C(=C\c1cccc2cnccc12)c1c[nH]c2ccccc12` yielded a solubility [9] of 7 µg/mL, a solubility [10] of 6 µg/mL and a solubility [11] of 3 µg/mL. It also gave a solubility [12] of 1060 µg/mL, a solubility [13] of 940 µg/mL and a solubility [14] of 869 µg/mL. For the same molecule, the solubility [15] was 741 µg/mL, the solubility [16] was 1200 µg/mL and the solubility [17] was 1170 µg/mL. It also gave a solubility [18] of 1300 µg/mL, a solubility [19] of 966 µg/mL and a solubility [20] of 1220 µg/mL. The half-life [21] was 21.6 min, the AUC(0-t) [22] was 820 ng·h/mL and the AUC(0-inf) [23] was 822 ng·h/mL. It also gave an MRT [24] of 17.4 min, a half-life [25] of 96 min and an AUC(0-t) [26] of 1690 ng·h/mL. For the same molecule, the AUC(0-inf) [27] was 1770 ng·h/mL, the Cmax [28] was 1130 ng/mL and the Tmax [29] was 43.2 min. For the same molecule, the MRT [30] was 113 min and the bioavailability [31] was 43%.
